Organism: Rattus norvegicus
Assay: Compound tested to inhibit (LPO) lipid peroxidation was determined in rat brain microsomes
Type: functional
Procedure, shortened: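 Rat brain microsomes; lipid peroxidation induced by Fe2+. Antioxidant activity read as reduction of malondialdehyde formed from unsaturated fatty acid peroxidation.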

IC50 [µM] | SMILES
32 | CC1=NN(c2ccccc2)C(=O)C1 [EDARAVONE]
30 | Cc1cc(C(C)(C)C)c(O)c(C(C)(C)C)c1 [BUTYLATED HYDROXYTOLUENE]
